{"source": "ChEMBL document CHEMBL5661979", "about": "“Pharmacological inhibition of BMK1 suppresses tumor growth through promyelocytic leukemia protein” (Cancer Cell, 2010)", "key": {"[1]": {"target": "Tyrosine-protein kinase Lyn (Homo sapiens, UniProt P07948)", "test": "Inhibition of LYN in human HeLa cells lysate pre incubated for 15 mins followed by ATP acyl phosphate probe addition and measured after 10 mins by LC-MS/MS analysis", "format": "subcellular"}, "[2]": {"target": "Calcium/calmodulin-dependent protein kinase type II subunit delta (Homo sapiens, UniProt Q13557)", "sequence (Q13557 whole entry)": "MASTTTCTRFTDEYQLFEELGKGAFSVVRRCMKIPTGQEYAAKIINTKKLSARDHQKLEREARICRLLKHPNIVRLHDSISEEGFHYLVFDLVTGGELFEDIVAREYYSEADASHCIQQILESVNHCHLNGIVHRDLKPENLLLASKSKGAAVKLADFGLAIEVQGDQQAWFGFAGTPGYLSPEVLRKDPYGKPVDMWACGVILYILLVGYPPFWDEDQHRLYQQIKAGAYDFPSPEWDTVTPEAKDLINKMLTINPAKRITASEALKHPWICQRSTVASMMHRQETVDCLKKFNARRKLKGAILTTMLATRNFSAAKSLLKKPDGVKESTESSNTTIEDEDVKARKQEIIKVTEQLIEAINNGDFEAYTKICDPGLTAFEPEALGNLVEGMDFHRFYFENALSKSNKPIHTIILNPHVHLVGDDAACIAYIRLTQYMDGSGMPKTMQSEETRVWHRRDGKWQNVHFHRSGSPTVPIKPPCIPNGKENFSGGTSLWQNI", "test": "Inhibition of CamK2d in human HeLa cells lysate at 2 uM pre incubated for 15 mins followed by ADP acyl phosphate probe addition and measured after 10 mins by LC-MS/MS analysis relative to control", "format": "subcellular", "conditions": "time 25.0 min"}, "[3]": {"target": "T1, Phosphatidylinositol 5-phosphate 4-kinase type-2 alpha (Homo sapiens, UniProt P48426)", "T1 sequence (P48426 whole entry)": "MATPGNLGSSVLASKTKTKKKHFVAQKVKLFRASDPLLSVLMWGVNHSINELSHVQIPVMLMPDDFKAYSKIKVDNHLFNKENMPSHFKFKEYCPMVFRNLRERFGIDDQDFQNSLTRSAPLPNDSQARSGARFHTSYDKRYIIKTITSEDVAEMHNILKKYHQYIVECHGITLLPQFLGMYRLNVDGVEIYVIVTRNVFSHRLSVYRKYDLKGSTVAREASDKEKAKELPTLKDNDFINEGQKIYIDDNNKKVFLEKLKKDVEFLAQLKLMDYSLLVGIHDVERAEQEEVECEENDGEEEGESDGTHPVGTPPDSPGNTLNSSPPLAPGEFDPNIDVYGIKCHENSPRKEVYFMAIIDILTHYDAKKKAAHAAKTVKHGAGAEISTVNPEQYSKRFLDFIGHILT", "test": "Inhibition of PIP5K2A LIP1 labeling site in human HeLa cells lysate pre incubated for 15 mins followed by ATP acyl phosphate probe addition and measured after 10 mins by LC-MS/MS analysis", "format": "subcellular"}, "[4]": {"target": "Calcium/calmodulin-dependent protein kinase type 1D (Homo sapiens, UniProt Q8IU85)", "sequence (Q8IU85 whole entry, looked up)": "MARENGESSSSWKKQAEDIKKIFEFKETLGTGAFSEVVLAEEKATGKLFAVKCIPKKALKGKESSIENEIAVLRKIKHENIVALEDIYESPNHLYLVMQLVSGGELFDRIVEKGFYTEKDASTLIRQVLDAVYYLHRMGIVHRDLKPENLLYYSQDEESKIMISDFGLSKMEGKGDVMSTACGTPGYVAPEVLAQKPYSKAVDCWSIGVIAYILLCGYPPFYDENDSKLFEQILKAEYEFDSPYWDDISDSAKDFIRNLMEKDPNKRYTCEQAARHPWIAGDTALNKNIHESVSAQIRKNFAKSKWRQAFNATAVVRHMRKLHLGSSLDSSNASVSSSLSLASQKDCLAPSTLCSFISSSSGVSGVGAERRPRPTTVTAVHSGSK", "test": "Inhibition of CAMK1d in human HeLa cells lysate at 50 uM pre incubated for 15 mins followed by ATP acyl phosphate probe addition and measured after 10 mins by LC-MS/MS analysis relative to control", "format": "subcellular", "conditions": "time 25.0 min", "procedure,_shortened": "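KiNativ-type profiling in HeLa lysate (5 mg/mL total protein). Lysate preincubated 15 min with inhibitor at 50, 10, 2, 0.8 or 0 μM, then ATP or ADP acylphosphate probe added (5 μM final) for 10 min. Reaction stopped with urea and analysed by targeted MS, using up to four fragment ions per kinase peptide-probe conjugate. % inhibition calculated against untreated lysate. Duplicate reactions.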"}, "[5]": {"test": "Toxicity in C57Bl/6 mouse assessed as effect on total protein level at 50 mg/kg, ip for 14 days (reference value: 5.8 g/dl)", "format": "organism-based", "conditions": "in vivo, 336 h, time 14 day"}, "[6]": {"target": "Glycogen synthase kinase-3 beta (Homo sapiens, UniProt P49841)", "test": "Inhibition of GSK3B isoform 2 in human HeLa cells lysate at 10 uM pre incubated for 15 mins followed by ATP acyl phosphate probe addition and measured after 10 mins by LC-MS/MS analysis relative to control", "format": "subcellular", "conditions": "time 25.0 min"}, "[7]": {"target": "Interferon-induced, double-stranded RNA-activated protein kinase (Homo sapiens, UniProt P19525)", "test": "Inhibition of PKR in human HeLa cells lysate pre incubated for 15 mins followed by ADP acyl phosphate probe addition and measured after 10 mins by LC-MS/MS analysis", "format": "subcellular"}, "[8]": {"target": "Phosphatidylinositol 3-kinase catalytic subunit type 3 (Homo sapiens, UniProt Q8NEB9)", "test": "Inhibition of PIK3C3 in human HeLa cells lysate at 50 uM pre incubated for 15 mins followed by ATP acyl phosphate probe addition and measured after 10 mins by LC-MS/MS analysis relative to control", "format": "subcellular", "conditions": "time 25.0 min"}, "[9]": {"target": "Ribosomal protein S6 kinase beta-1 (Homo sapiens, UniProt P23443)", "sequence (P23443 whole entry, looked up)": "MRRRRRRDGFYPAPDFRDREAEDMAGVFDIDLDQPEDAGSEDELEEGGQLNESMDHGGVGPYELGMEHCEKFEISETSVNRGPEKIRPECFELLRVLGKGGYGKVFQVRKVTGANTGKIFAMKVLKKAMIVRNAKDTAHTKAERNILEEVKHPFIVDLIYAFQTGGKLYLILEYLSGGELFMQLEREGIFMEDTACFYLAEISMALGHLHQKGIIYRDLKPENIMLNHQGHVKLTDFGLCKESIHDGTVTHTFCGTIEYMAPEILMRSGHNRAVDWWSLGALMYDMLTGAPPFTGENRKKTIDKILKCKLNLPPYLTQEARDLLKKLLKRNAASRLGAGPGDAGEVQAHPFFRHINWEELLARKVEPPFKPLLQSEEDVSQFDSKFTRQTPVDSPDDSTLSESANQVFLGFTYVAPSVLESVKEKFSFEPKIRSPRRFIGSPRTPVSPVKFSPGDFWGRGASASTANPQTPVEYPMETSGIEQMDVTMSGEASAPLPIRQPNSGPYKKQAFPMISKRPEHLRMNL", "test": "Inhibition of P70S6K in human HeLa cells lysate at 2 uM pre incubated for 15 mins followed by ATP acyl phosphate probe addition and measured after 10 mins by LC-MS/MS analysis relative to control", "format": "subcellular", "conditions": "time 25.0 min"}, "[10]": {"target": "Serine/threonine-protein kinase Nek3 (Homo sapiens, UniProt P51956)", "sequence (P51956 whole entry)": "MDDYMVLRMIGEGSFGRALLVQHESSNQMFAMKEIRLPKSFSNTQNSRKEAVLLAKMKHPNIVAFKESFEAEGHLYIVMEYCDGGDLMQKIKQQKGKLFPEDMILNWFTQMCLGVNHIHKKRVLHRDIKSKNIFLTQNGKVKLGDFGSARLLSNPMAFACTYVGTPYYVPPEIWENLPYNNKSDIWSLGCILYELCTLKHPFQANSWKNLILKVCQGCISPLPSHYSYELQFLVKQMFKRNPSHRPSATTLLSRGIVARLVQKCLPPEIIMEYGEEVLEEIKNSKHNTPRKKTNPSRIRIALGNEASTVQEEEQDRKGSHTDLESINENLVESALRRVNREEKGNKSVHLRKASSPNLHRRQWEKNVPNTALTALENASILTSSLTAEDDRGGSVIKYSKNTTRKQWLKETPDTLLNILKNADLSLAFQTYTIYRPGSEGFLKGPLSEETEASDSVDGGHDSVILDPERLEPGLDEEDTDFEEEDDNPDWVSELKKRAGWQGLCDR", "test": "Inhibition of NEK3 in human HeLa cells lysate pre incubated for 15 mins followed by ADP acyl phosphate probe addition and measured after 10 mins by LC-MS/MS analysis", "format": "subcellular"}, "[11]": {"target": "Ribosomal protein S6 kinase alpha-1 (Homo sapiens, UniProt Q15418)", "sequence (Q15418 whole entry, the tested form may be a part)": "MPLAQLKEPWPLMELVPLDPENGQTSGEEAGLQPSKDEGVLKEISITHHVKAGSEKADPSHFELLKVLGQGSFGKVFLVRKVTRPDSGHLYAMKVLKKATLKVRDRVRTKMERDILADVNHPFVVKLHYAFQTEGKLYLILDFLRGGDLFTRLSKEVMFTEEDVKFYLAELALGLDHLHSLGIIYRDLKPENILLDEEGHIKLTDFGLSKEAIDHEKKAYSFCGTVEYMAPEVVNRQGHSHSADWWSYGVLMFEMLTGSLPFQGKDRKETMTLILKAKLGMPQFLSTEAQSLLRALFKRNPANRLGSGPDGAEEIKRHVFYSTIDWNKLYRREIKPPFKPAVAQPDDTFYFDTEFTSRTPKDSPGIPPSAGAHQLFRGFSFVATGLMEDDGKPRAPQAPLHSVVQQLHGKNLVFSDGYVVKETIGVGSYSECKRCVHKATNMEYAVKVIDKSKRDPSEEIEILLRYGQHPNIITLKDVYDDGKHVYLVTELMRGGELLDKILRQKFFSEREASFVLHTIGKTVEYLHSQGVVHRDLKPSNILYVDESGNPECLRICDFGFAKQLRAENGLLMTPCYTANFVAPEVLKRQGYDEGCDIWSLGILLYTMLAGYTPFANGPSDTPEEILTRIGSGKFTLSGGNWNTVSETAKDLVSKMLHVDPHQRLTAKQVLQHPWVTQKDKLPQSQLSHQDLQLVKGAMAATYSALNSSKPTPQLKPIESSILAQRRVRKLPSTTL", "test": "Inhibition of RSK1 domain 2 in human HeLa cells lysate at 2 uM pre incubated for 15 mins followed by ATP acyl phosphate probe addition and measured after 10 mins by LC-MS/MS analysis relative to control", "format": "subcellular", "conditions": "time 25.0 min"}, "[12]": {"target": "Phosphatidylinositol 4-kinase beta (Homo sapiens, UniProt Q9UBF8)", "sequence (Q9UBF8 whole entry)": "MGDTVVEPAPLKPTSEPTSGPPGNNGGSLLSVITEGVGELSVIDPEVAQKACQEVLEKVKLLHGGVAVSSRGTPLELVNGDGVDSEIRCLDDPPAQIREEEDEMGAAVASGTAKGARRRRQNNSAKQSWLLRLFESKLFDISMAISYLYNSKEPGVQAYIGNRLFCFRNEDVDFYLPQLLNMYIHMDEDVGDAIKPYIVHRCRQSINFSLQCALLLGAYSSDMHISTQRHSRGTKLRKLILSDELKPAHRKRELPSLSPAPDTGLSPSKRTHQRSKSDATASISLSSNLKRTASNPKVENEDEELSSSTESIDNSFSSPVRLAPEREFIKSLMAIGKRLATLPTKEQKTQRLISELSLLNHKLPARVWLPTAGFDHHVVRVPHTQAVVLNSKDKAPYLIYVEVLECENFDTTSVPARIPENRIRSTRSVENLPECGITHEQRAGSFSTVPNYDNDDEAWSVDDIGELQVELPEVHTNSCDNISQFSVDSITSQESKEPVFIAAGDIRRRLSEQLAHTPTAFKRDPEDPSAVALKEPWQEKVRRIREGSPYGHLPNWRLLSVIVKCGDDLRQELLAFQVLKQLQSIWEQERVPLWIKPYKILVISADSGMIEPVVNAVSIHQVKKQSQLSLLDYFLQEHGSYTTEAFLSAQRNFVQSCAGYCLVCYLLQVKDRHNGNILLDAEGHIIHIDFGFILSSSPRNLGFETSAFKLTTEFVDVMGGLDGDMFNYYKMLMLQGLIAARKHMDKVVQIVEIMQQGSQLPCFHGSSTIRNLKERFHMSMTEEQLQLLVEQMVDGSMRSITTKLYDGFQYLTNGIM", "test": "Inhibition of PIK4CB in human HeLa cells lysate pre incubated for 15 mins followed by ADP acyl phosphate probe addition and measured after 10 mins by LC-MS/MS analysis", "format": "subcellular"}, "[13]": {"target": "Serine/threonine-protein kinase DCLK1 (Homo sapiens) (UniProt O15075)", "test": "Inhibition of DCAMKL1 (unknown origin) assessed as remaining activity at 10 uM by ATP-competition binding assay relative to control"}, "[14]": {"target": "Macrophage-stimulating protein receptor (Homo sapiens, UniProt Q04912)", "test": "Inhibition of RON in human HeLa cells lysate at 2 uM pre incubated for 15 mins followed by ADP acyl phosphate probe addition and measured after 10 mins by LC-MS/MS analysis relative to control", "format": "subcellular", "conditions": "time 25.0 min"}, "[15]": {"target": "Cyclin-dependent kinase 16 (Homo sapiens, UniProt Q00536)", "sequence (Q00536 whole entry)": "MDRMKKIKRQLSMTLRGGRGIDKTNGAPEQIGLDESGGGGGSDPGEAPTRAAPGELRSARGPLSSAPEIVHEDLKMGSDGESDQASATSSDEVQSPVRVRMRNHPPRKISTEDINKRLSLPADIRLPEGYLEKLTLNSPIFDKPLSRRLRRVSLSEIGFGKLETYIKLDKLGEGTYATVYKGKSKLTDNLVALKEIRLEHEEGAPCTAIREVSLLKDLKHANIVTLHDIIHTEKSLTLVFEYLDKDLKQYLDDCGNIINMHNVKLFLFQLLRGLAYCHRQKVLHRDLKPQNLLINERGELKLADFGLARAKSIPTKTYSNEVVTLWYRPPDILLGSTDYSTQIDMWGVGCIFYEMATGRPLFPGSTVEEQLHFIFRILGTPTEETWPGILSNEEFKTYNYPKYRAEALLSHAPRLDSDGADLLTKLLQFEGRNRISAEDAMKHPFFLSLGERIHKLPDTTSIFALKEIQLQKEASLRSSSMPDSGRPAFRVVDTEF", "test": "Inhibition of PCTAIRE1 in human HeLa cells lysate at 10 uM pre incubated for 15 mins followed by ADP acyl phosphate probe addition and measured after 10 mins by LC-MS/MS analysis relative to control", "format": "subcellular", "conditions": "time 25.0 min"}, "[16]": {"target": "Phosphatidylinositol 5-phosphate 4-kinase type-2 beta (Homo sapiens, UniProt P78356)", "sequence (P78356 whole entry)": "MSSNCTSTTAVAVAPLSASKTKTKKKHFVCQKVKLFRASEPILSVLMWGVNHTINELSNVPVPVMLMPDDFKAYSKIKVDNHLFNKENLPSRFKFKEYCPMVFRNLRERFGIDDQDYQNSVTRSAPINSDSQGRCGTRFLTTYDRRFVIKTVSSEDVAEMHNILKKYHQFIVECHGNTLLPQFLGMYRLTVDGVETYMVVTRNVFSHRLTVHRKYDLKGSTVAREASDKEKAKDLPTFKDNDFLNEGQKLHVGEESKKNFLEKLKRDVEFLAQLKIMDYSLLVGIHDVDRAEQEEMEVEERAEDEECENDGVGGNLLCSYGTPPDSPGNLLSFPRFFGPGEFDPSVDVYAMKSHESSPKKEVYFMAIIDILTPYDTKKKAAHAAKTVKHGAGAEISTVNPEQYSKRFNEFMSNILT", "test": "Inhibition of PIP5K2B in human HeLa cells lysate pre incubated for 15 mins followed by ATP acyl phosphate probe addition and measured after 10 mins by LC-MS/MS analysis", "format": "subcellular"}, "[17]": {"target": "Serine/threonine-protein kinase 24 (Homo sapiens, UniProt Q9Y6E0)", "sequence (Q9Y6E0 whole entry, looked up)": "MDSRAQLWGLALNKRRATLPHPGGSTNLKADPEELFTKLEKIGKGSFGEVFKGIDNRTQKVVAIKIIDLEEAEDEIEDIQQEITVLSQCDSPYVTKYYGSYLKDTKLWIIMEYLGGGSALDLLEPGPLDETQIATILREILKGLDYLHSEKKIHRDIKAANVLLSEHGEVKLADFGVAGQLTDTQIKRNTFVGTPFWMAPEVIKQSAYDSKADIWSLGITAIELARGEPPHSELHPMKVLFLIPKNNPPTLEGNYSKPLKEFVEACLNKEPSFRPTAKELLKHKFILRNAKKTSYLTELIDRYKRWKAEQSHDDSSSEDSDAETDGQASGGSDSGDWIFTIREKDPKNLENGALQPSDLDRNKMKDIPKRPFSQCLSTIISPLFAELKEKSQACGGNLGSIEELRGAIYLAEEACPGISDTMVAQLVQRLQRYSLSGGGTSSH", "test": "Inhibition of MST3 in human HeLa cells lysate at 2 uM pre incubated for 15 mins followed by ADP acyl phosphate probe addition and measured after 10 mins by LC-MS/MS analysis relative to control", "format": "subcellular", "conditions": "time 25.0 min"}, "[18]": {"target": "T2, EKC/KEOPS complex subunit TP53RK (Homo sapiens) (UniProt Q96S44)", "T2 sequence (whole entry)": "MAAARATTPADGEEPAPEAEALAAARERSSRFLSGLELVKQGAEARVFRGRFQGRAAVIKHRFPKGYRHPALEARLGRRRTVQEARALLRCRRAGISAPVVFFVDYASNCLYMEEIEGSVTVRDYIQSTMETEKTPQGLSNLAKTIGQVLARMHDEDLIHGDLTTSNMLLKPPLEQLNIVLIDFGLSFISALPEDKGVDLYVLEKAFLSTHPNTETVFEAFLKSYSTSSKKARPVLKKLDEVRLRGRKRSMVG", "test": "Inhibition of PRPK in human HeLa cells lysate at 2 uM pre incubated for 15 mins followed by ATP acyl phosphate probe addition and measured after 10 mins by LC-MS/MS analysis relative to control", "format": "subcellular", "conditions": "time 25.0 min"}}}
{"compound": "CCOc1cc(N2CCC(O)CC2)ccc1Nc1ncc2c(n1)N(C)c1ccccc1C(=O)N2C", "values": [{"measurement": "IC50", "setting": "[1]", "value": "> 50", "unit": "µM"}, {"measurement": "inhibition", "setting": "[2]", "value": -6.5, "unit": "%"}, {"measurement": "IC50", "setting": "[3]", "value": "> 50", "unit": "µM"}, {"measurement": "inhibition", "setting": "[4]", "value": -3.1, "unit": "%"}, {"measurement": "Activity", "setting": "[5]", "value": 5.8, "unit": "g/dL"}, {"measurement": "inhibition", "setting": "[6]", "value": -7.8, "unit": "%"}, {"measurement": "IC50", "setting": "[7]", "value": "> 50", "unit": "µM"}, {"measurement": "inhibition", "setting": "[8]", "value": 19.3, "unit": "%"}, {"measurement": "inhibition", "setting": "[9]", "value": 7, "unit": "%"}, {"measurement": "IC50", "setting": "[10]", "value": "> 50", "unit": "µM"}, {"measurement": "inhibition", "setting": "[11]", "value": 13.6, "unit": "%"}, {"measurement": "IC50", "setting": "[12]", "value": "> 50", "unit": "µM"}, {"measurement": "Activity", "setting": "[13]", "value": 0.9, "unit": "%"}, {"measurement": "inhibition", "setting": "[14]", "value": 23.7, "unit": "%"}, {"measurement": "inhibition", "setting": "[15]", "value": 20.8, "unit": "%"}, {"measurement": "IC50", "setting": "[16]", "value": "> 50", "unit": "µM"}, {"measurement": "inhibition", "setting": "[17]", "value": 3.2, "unit": "%"}, {"measurement": "inhibition", "setting": "[18]", "value": 10.2, "unit": "%"}]}
